Compound activity (PubChem BioAssay)
An excerpt weighted towards active compounds, which were near 2.7% of everything screened.
PRMT1 FP inh: blocks human protein arginine methyltransferase 1; recombinant PRMT1, activity-based probe fluorescence polarization; inhibition, % at 2.79 µM; actives 1.3% (n = 370,000); AID 652257;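 active = inhibition above about 21% made by adding two undisclosed values, limit read from the data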
GSTO1 inh: blocks human GSTO1 in RBBP9 counter-screen; recombinant GSTO1, activity-based probe fluorescence polarization; inhibition, % at 5.96 µM; actives 1.1% (n = 300,000); AID 1974;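 active = inhibition above the campaign mean inhibition plus 3 SD, cut at about 35% in these data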
RBBP9 inh: human RBBP9 hydrolase inhibition; O75884; recombinant RBBP9, FP-Rh probe fluorescence polarization; inhibition, % at 7.94 µM; actives 0.2% (n = 220,000);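 active = inhibition above the campaign mean of all tested compounds plus 3 SD, cut at about 14% in these data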
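Measured by: FP readout at 525/598 nm; material: recombinant human RBBP9; also added: Serine-hydrolase probe FP-Rh, 375 nM pre-mixing; medium: Tris buffer pH 8.0, NaCl, Pluronic; replication: one well per compound; doses: one concentration, 7.94 µM nominal, 0.794% DMSO; timing: preincubation 30 min plus labeling 45 min at 25 °C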
PAD4 inh: inhibitors of human PAD4. Q9UM07. recombinant PAD4, RCA probe fluorescence polarization. inhibition, % at 6.36 µM. actives 0.41% (n = 330,000);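 active = percent inhibition above a cutoff equal to the mean of all tested compounds plus 3 SD, cut at about 15% in these data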
Target sequence (Q9UM07 whole entry, looked up): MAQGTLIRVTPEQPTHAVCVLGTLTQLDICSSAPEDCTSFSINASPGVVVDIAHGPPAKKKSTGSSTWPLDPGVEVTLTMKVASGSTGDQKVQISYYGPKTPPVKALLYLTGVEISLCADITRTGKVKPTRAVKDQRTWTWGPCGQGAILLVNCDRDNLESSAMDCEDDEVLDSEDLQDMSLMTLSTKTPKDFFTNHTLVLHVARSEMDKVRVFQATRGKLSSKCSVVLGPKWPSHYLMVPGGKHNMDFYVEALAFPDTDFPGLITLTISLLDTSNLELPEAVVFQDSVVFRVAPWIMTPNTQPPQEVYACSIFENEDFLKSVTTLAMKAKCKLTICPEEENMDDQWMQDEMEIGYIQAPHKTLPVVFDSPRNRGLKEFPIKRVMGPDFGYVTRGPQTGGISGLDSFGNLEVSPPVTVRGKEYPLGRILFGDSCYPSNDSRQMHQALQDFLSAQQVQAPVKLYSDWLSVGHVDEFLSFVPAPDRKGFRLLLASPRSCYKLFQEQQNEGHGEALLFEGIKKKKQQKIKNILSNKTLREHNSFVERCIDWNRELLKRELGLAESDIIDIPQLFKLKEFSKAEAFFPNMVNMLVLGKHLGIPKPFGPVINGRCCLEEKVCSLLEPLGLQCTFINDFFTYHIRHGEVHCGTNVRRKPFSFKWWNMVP
SIAE inh: inhibitors of human sialic acid acetylesterase SIAE; SIAE FP-Rh probe binding, fluorescence polarization; actives 0.69% (n = 370,000); inhibition, % at 9.66 µM; Q9HAT2;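 active = inhibition above a cutoff: mean of compounds within the control limits plus 3 SD of those, cut at about 17% in these data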
PRMT1 inh conf: PRMT1 (human) inhibition, FP confirmation; AID 687036; inhibition, % at 2.79 µM; shares compounds with PRMT1 FP inh; recombinant His-PRMT1, activity-based probe fluorescence polarization; actives 42% (n = 3,300);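 active = mean inhibition across replicates above the hit cutoff derived for the earlier primary screen, cut at about 22% in these data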
Of the large screens only hits and unclear results are named; the others gave an inactive call (follow-up assays come after a bar, where shown).

O=C(c1cc(O)c(O)c([N+](=O)[O-])c1)c1ccccc1F	PRMT1 FP inh 35 (no result: RBBP9 inh) | PRMT1 inh conf inactive
O=C(CSc1nnc(-c2cccnc2)n1Cc1ccco1)N1c2ccccc2Sc2ccccc21	PRMT1 FP inh 40 | PRMT1 inh conf inactive
CCOC(=O)C1=C(C)N=c2s/c(=C/c3ccc(OCC(=O)O)c(OC)c3)c(=O)n2C1c1ccc(Cl)cc1 (stereo not drawn)	PRMT1 FP inh 34 (no result: RBBP9 inh) | PRMT1 inh conf 22
CCOC(=O)c1[nH]c2ccc(OC)cc2c1NC(=O)C(C)N1CCSCC1 (stereo not drawn)	none (no result: GSTO1 inh, PAD4 inh)
COc1ccc(N2C(=O)CC(NCc3cccs3)C2=O)cc1 (stereo not drawn)	PRMT1 FP inh 50.6 | PRMT1 inh conf inactive
Nc1cc(=O)[nH]c(SCC(=O)Nc2ccc(S(=O)(=O)N3CCOCC3)cc2)n1	none
Cc1ccc(-c2ccc(/C=C/C(=O)c3ccccc3)o2)cc1	PRMT1 FP inh 31.9 | PRMT1 inh conf 39.4
CCCCN(C(=O)c1cccc(-n2cnnn2)c1)c1c(N)n(CC(C)C)c(=O)[nH]c1=O	none (no result: GSTO1 inh, RBBP9 inh)
COc1ccc(OCC(=O)N/N=C2\CCCCc3ccccc32)cc1	none
Cc1ccc(N2C(=O)CC(Sc3cccs3)C2=O)cc1 (stereo not drawn)	PRMT1 FP inh 66 | PRMT1 inh conf 51
O=C(O)CCC(=O)N1c2ccccc2NC2=C(C(=O)CC(c3ccc(F)cc3)C2)C1c1ccc([N+](=O)[O-])o1 (stereo not drawn)	none
CCOC(=O)CC(=O)CSCC(=O)Nc1ccc(C)cc1	PRMT1 FP inh 40 | PRMT1 inh conf 32
O=C(Cc1ccccc1)Nc1nc(=O)c2ccccc2s1	PRMT1 FP inh 48 | PRMT1 inh conf inactive
COc1ccc(CNc2nc3ccccc3n2C)c(OC)c1	none
Cc1ccc(/C=C2\SC(=S)N(CCCC(=O)NC3CCCC3)C2=O)cc1	none (no result: RBBP9 inh)
C[n+]1c2n(c3ccccc31)N=C(c1ccccc1)CS2	PRMT1 FP inh 48 | PRMT1 inh conf inactive
Cc1cc(S(=O)(=O)c2ccc(Cl)cc2)nc(S(=O)(=O)c2ccc(Cl)cc2)c1C#N	PRMT1 FP inh 60 (no result: GSTO1 inh, RBBP9 inh, PAD4 inh) | PRMT1 inh conf 48
CCN1CCSc2ccc(C(=O)NCc3ccc(OC(C)C)cc3)cc21	none (no result: RBBP9 inh)
CCOC(=O)CC(=O)CSc1ncnc2c1nnn2-c1ccc(OC)cc1	PRMT1 FP inh 62 | PRMT1 inh conf 79
COc1ccc(/C=C/c2ccc3ccccc3[n+]2C)cc1OC	none (no result: PRMT1 FP inh, RBBP9 inh, SIAE inh)
CCOC(=O)N1CC=C2C(C#N)=C(N)C(C#N)(C#N)[C@H](c3ccsc3)[C@H]2C1	none
Cc1ccc(-c2c(C)sc3nc[nH]c(=O)c23)cc1C	none (no result: RBBP9 inh)
c1cncc(CNc2ccc3c(c2)OCO3)c1	PRMT1 FP inh 75 | PRMT1 inh conf inactive
S=c1[nH]c(-c2ccc(Cl)cc2)cs1	PRMT1 FP inh 30.6 | PRMT1 inh conf 54.3
CN(CC(=O)N1CCOCC1)C(=O)CSc1nc2ccccc2s1	PRMT1 FP inh 26 | PRMT1 inh conf 34
CN(Cc1ccccc1)C(=O)[C@@H]1CCCN1C(=O)[C@@H]1CCCN1C(=O)c1cccc(Cl)c1	none (no result: GSTO1 inh, RBBP9 inh, PAD4 inh)
Cc1cccc(N2C(=O)C(Cl)=C(Nc3c(C)n(C)n(-c4ccccc4)c3=O)C2=O)c1C	none
CC(=O)N1CCN(C(=O)c2ccc(S(=O)(=O)Nc3ccccc3C)cc2)CC1	none (no result: RBBP9 inh)
CCc1nnc(NC(=O)CSc2nnc(-c3ccc(S(=O)(=O)N(CC)CC)cc3)n2CC)s1	none
COc1cccc(N2C(=O)CC(N3CCC(C(N)=O)(N4CCCCC4)CC3)C2=O)c1 (stereo not drawn)	PRMT1 FP inh 54 | PRMT1 inh conf inactive
CC(C1CC1)N(Cc1ccccc1)C(=O)NC(=O)c1ccc(F)cc1 (stereo not drawn)	none
CCOc1ccc(N2C(=O)CC(NCC3CCCO3)C2=O)cc1 (stereo not drawn)	PRMT1 FP inh 79.6 | PRMT1 inh conf inactive
N#CC(c1ccccc1)c1ccc2c(C(F)(F)F)cc(C(F)(F)F)nc2n1 (stereo not drawn)	none
N#Cc1ccc(CSc2nc(N)cc(N)n2)cc1	none (no result: RBBP9 inh)
COc1ccc(NC(=O)CSc2nc3ccsc3c(=O)n2Cc2ccccn2)c(OC)c1	PRMT1 FP inh 29 | PRMT1 inh conf inactive
COc1ccc(N2CCN(C(=O)c3cc([N+](=O)[O-])ccc3N3CCN(CCO)CC3)CC2)cc1	none (no result: RBBP9 inh)
CCOc1ccc2nc(NC(=O)CSc3nc4ccccc4c(=O)n3Cc3ccco3)sc2c1	none
N#CCSc1nc2ccccc2o1	none
CC(=O)C(=Nc1cccc(Cl)c1)NNc1ccccc1C	PRMT1 FP inh 83 (no result: RBBP9 inh) | PRMT1 inh conf inactive
Cc1ccc(N2C(=O)CS/C2=N\C(=S)Nc2ccccc2)cc1	PRMT1 FP inh 28 | PRMT1 inh conf inactive
CCCCSCCCNC(=O)CS(=O)Cc1nc(-c2cccc(C)c2)oc1C (stereo not drawn)	none
CCS(=O)(=O)c1nc2ccccc2n1Cc1ccccn1	none
Cc1ccc(S(=O)(=O)N2CCN(S(=O)(=O)N3CCCCC3)CC2)cc1C	none (no result: RBBP9 inh)
COC1=C(Nc2ccc(C)cc2)C(=O)c2ccccc2C1=O	none
Nc1c(C(=O)N2CCCC2)sc2nc(-c3ccccc3)ccc12	PRMT1 FP inh 34 | PRMT1 inh conf inactive
COc1ccc(N2CCCC2)c(NC(=O)c2ccc([N+](=O)[O-])o2)c1	PRMT1 FP inh 39 (no result: RBBP9 inh) | PRMT1 inh conf inactive
CC(=O)NC(=S)c1c(N)n(Cc2ccccc2)c(=O)n(C)c1=O	none (no result: PRMT1 FP inh, SIAE inh)
Cc1ccc(SC(CC(=O)c2ccc(C)cc2)C(=O)O)cc1 (stereo not drawn)	PRMT1 FP inh 59 | PRMT1 inh conf 69
COc1ccc(-c2ccc(=O)n(CC(=O)NCC3COCCO3)n2)cc1 (stereo not drawn)	none (no result: RBBP9 inh)
CCC(NC(=O)NCc1ccccc1)(C(F)(F)F)C(F)(F)F	none
COc1cc(OC)c(C#N)c(S(=O)(=O)Cc2ccccc2)c1	none
COc1ccc(CCNC(=O)C(=O)NCC2OCCN2S(=O)(=O)c2ccc(OC)cc2)cc1 (stereo not drawn)	PRMT1 FP inh 30 (no result: RBBP9 inh) | PRMT1 inh conf inactive
CCOc1ccc(C(=S)N2CCN(C)CC2)cc1	PRMT1 FP inh 28 | PRMT1 inh conf 33
Cc1ccc(F)c(C2=CC(=O)C[C@H](c3ccc(F)cc3)C2)c1	none (no result: GSTO1 inh, RBBP9 inh)
CCCCCCOc1ccc(N2C(=O)CC(NCCc3ccc(S(N)(=O)=O)cc3)C2=O)cc1 (stereo not drawn)	PRMT1 FP inh 41.8 | PRMT1 inh conf inactive
O=C(CSc1nnc(-c2ccc(F)cc2)c2ccccc12)Nc1ccccc1	none
COc1ccc(-c2nc(CSCC(=O)NC3CCCc4ccccc43)c(C)o2)cc1 (stereo not drawn)	PRMT1 FP inh 29 | PRMT1 inh conf 26
O=C(OC1CCOC1=O)c1ccc2ncsc2c1 (stereo not drawn)	PRMT1 FP inh 39 | PRMT1 inh conf inactive
O=C(CCNc1ccc(Cc2ccncc2)cc1)c1cccc([N+](=O)[O-])c1	PRMT1 FP inh 32 | PRMT1 inh conf 31
CC(=O)c1ccc(-n2c(C)ccc2-c2ccccc2)cc1	PRMT1 FP inh 33 | PRMT1 inh conf inactive
O=C1CCCC(=O)C1CS(=O)(=O)c1ccccc1	PRMT1 FP inh 44 | PRMT1 inh conf 27
C=CCc1cccc2cc(C(=O)NNC(=O)c3ccncc3)c(=O)oc12	PRMT1 FP inh 27 | PRMT1 inh conf 26
